# Laboratory results taken from paper PMC10883374 (Science Advances, 2022).
# Where a chain is given by its changes, count along the chain named.
# How the values were obtained:
# [1] = target: N-terminal truncated dSAMTOR (Δ1-64) (Drosophila melanogaster, UniProt Q9W138); experiment: ITC ligand binding, Δ1-64 dSAMTOR
# Summary of the method: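 Tag-free dSAMTOR, expressed as His6-SUMO fusion in E. coli BL21(DE3), purified by Ni-NTA and gel filtration into 10 mM Hepes pH 7.5, 150 mM NaCl, 1 mM DTT. At 25°C, 1 mM SAM or SAH was titrated into 0.2 mM protein over 20 injections, with a background titration into buffer. Single-site fit gave Kd, ΔH and n; ΔG and ΔS were calculated. Runs: three for measurable binding, two for undetectable binding.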
# [2] = target: T1, R95A hSAMTOR interaction with GATOR1-KICSTOR (Homo sapiens, UniProt Q1RMZ1, R95A); experiment: Co-IP of Flag-hSAMTOR-R95A with HA-Nprl3 and Myc-Kaptin with or without SAM; assay type: biochemical; details: HEK 293T cell lysates, 0.5 mM SAM
# T1 sequence (Q1RMZ1 1-405 R95A): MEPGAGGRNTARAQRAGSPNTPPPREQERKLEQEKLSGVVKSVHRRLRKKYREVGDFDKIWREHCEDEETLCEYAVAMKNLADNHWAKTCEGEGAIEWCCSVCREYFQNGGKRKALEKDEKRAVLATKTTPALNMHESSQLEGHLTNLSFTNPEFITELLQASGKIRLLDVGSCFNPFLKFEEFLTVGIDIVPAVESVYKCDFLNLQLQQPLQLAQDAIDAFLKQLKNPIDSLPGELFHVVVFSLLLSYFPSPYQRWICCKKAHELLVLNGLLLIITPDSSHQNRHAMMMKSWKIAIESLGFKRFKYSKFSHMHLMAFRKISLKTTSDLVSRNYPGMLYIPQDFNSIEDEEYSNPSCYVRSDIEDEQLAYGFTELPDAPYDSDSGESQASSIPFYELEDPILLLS
# [3] = target: T2, D202A hSAMTOR interaction with GATOR1-KICSTOR (Homo sapiens, UniProt Q1RMZ1, D202A); experiment: Co-IP of Flag-hSAMTOR-D202A with HA-Nprl3 and Myc-Kaptin with or without SAM; assay type: biochemical; details: HEK 293T cell lysates, 0.5 mM SAM
# T2 sequence (Q1RMZ1 1-405 D202A): T1 sequence (Q1RMZ1 1-405 R95A) with A95R, D202A
# [4] = target: T3, hSAMTOR MTase domain (residues 91 to 405) interaction with GATOR1-KICSTOR (Homo sapiens, UniProt Q1RMZ1); experiment: Co-IP of hSAMTOR C-terminal MTase domain; assay type: biochemical; details: hSAMTOR CTD alone, HEK 293T cell lysates, 0.5 mM SAM
# T3 sequence (Q1RMZ1 91-405): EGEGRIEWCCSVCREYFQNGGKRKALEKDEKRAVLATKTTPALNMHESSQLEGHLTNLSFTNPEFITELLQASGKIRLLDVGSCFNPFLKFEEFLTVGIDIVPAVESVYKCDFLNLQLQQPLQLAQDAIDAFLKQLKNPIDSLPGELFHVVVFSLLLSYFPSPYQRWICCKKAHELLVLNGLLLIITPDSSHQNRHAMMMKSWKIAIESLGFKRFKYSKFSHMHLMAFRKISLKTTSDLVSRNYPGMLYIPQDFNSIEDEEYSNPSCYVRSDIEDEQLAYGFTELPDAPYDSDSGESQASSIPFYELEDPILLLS
# T3 sequence (Q12980 1-569 partner): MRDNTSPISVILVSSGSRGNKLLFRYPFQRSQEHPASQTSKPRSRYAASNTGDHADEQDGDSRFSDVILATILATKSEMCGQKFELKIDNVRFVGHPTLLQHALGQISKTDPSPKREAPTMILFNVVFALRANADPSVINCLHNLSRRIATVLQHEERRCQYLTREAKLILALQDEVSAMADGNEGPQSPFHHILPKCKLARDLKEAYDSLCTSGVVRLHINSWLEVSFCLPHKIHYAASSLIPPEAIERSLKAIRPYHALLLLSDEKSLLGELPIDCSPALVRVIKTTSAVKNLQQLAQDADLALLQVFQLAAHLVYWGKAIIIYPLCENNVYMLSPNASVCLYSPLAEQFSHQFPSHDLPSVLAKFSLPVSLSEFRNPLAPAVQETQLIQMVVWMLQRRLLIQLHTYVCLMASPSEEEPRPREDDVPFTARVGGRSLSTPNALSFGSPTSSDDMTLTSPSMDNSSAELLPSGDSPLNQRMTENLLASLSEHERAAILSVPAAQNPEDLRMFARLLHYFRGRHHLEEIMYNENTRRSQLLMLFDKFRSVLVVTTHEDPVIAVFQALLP
# T3 sequence (Q9Y664 1-436 partner): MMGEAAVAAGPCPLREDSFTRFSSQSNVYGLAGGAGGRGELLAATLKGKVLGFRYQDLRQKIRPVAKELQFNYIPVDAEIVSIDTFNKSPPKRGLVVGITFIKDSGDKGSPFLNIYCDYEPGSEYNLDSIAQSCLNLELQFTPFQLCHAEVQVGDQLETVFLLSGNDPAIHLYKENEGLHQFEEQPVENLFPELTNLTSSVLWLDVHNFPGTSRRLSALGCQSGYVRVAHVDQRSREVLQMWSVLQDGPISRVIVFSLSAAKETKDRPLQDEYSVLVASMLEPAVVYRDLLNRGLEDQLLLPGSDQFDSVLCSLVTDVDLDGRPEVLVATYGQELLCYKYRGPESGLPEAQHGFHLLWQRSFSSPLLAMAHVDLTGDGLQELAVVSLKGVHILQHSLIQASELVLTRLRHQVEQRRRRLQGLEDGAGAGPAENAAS
# Sequence of N-terminal truncated dSAMTOR (Δ1-64) (Q9W138 65-302, stated change not applied): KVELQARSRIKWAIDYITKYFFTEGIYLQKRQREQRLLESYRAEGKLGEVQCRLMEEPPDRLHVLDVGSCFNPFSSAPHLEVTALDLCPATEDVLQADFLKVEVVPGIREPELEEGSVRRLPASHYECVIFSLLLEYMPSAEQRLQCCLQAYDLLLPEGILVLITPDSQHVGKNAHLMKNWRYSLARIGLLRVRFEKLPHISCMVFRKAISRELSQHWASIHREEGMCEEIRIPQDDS
smiles,measurement,setting,value
"C[S+](CC[C@H](N)C(=O)[O-])C[C@H]1O[C@@H](n2cnc3c(N)ncnc32)[C@H](O)[C@@H]1O (stereo partly shown) [SAM, S-adenosylmethionine]",Kd,[1],6.78 ± 0.75 µM
same,TΔS,"[1]; ITC, 25°C, Δ1-64 dSAMTOR",5.89 kcal/mol
same,n value,"[1]; ITC, 25°C, Δ1-64 dSAMTOR",0.91 ± 0.01
same,ΔH,"[1]; ITC, 25°C, Δ1-64 dSAMTOR",-1.16 ± 0.01 kcal/mol
same,effect of SAM on interaction of hSAMTOR with GATOR1-KICSTOR (co-IP),[2],comparable interactions with GATOR1 and KICSTOR in both the absence and presence of SAM
same,effect of SAM on interaction of hSAMTOR with GATOR1-KICSTOR (co-IP),[3],comparable interactions with GATOR1 and KICSTOR in both the absence and presence of SAM
same,effect of SAM on interaction of the MTase domain with GATOR1-KICSTOR (co-IP),[4],no apparent effect
